Data set [1] concerns SiHa. The experiment in a line: Inhibition of colony formation in human SiHa cells at 40 to 80 nM incubated for 5 days by crystal violet staining based light microscopy. In kind it is functional, cell-based. In outline: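 4 × 10^3 cells per well were cultured with graded concentrations for 5 days. Cells were then fixed with 20% methanol, stained with 0.5% crystal violet and photographed by light microscopy.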

Data set [2] concerns SiHa. The data set is described as follows: Induction of apoptosis in human SiHa cells assessed as decrease in Rb phosphorylation incubated for 48 hrs by Western blot analysis. It counts as functional, cell-based. A digest of the protocol: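 Cancer cells were exposed to graded concentrations for 48 h, washed three times in PBS and lysed in RIPA buffer. Immunoblots were probed with anti-Rb, anti-phospho-Rb, anti-Ki67 and anti-Bcl-2, each at 1:1000. β-actin served as loading control.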
A general note: Immunoblotting shows a protein as a band on a membrane.

Another data set deals with HeLa. The experiment in a line: Induction of apoptosis in human HeLa cells assessed as decrease in Rb phosphorylation incubated for 48 hrs by Western blot analysis. It counts as functional, cell-based. In outline:
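Cells were treated for 48 h, washed three times with PBS, and lysed in RIPA buffer. Immunoblots used anti-Rb, anti-phospho-Rb, anti-Ki67 and anti-Bcl-2 (each 1:1000), with β-actin as loading control.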

The nature of data set [3]: AUC (0 to t) in Sprague-Dawley rat at 10 mg/kg, po by HPLC-MS analysis. It counts as ADME, organism-based. The settings on record: in vivo. In outline: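 Rats fitted with jugular vein catheters for serial blood sampling. Compound dissolved in saline with 5% (v/v) DMSO and given as a single 10 mg/kg dose iv or po after an overnight fast, n = 5 per group. Plasma isolated at once and measured by HPLC with tandem MS detection. Parameters derived by noncompartmental fitting.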

Data set [4] concerns the target Ephrin type-B receptor 2 (Homo sapiens) (UniProt P29323). The data set is described as follows: Inhibition of recombinant human EPhB2 (560 to end residues) at 1 uM using poly(Glu, Tyr) 4:1 as substrate incubated for 40 mins in presence of [gamma-33P]-ATP by scintillation counting method relative to control.
Data set [5] concerns Fibroblast growth factor receptor 2 (Homo sapiens), P21802 [N549H]. The data set is described as follows: Inhibition of recombinant human FGFR2 N549H mutant (456 to 770 residues) at 1 uM using GGEEEEYFELVKKKK as substrate incubated for 40 mins in presence of [gamma-33P]-ATP by scintillation counting method relative to control.
In data set [6] the target is Macrophage colony-stimulating factor 1 receptor (Homo sapiens) (UniProt P07333). The experiment in a line: Inhibition of recombinant human FMS (538 to end residues) at 1 uM using KKKSPGEYVNIEF as substrate incubated for 40 mins in presence of [gamma-33P]-ATP by scintillation counting method relative to control.
Chain of Macrophage colony-stimulating factor 1 receptor (Homo sapiens) (P07333 whole entry): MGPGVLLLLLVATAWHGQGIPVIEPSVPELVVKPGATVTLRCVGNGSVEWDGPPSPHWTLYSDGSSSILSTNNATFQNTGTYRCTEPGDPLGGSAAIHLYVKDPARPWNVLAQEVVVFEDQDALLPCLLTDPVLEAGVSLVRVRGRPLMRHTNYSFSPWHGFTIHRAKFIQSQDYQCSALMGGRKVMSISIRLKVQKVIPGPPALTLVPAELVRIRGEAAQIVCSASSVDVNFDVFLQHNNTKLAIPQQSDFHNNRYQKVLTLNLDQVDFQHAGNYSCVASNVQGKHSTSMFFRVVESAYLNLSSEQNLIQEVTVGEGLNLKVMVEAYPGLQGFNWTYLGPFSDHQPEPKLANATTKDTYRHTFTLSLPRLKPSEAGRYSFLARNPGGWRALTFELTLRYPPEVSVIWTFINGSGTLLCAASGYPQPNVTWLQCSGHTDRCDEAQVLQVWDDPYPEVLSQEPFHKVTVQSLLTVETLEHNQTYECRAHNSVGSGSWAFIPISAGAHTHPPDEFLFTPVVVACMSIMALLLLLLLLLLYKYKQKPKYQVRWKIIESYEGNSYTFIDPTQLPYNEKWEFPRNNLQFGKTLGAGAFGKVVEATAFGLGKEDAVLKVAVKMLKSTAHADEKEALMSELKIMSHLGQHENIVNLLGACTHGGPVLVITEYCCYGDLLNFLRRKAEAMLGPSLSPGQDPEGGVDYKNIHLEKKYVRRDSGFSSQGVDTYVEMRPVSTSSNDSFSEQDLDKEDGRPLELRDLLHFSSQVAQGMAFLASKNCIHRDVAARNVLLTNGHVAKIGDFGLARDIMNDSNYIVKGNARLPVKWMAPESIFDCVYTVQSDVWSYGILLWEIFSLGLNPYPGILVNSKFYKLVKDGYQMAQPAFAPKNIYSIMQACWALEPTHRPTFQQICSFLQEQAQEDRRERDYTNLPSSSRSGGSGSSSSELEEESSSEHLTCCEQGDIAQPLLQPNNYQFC
In data set [7] the test system is Macrophage colony-stimulating factor 1 receptor (Homo sapiens), P07333 [Y969C]. The experiment in a line: Inhibition of recombinant human FMS Y969C mutant (538 to end residues) at 1 uM using EEEEYEEEEEEYY as substrate incubated for 40 mins in presence of [gamma-33P]-ATP by scintillation counting method relative to control.
Chain of Macrophage colony-stimulating factor 1 receptor (Homo sapiens), P07333 [Y969C] (P07333 whole entry Y969C, the tested form may be a part): as the sequence (P07333 whole entry) above, with Y969C counted along it
Data set [8] addresses Tyrosine-protein kinase HCK (Homo sapiens) (UniProt P08631). The data set is described as follows: Inhibition of recombinant human HCK (230 to 497 residues) at 1 uM using GGMEDIYFEFMGGKKK as substrate incubated for 40 mins in presence of [gamma-33P]-ATP by scintillation counting method relative to control.
In data set [9] the target is Ribosomal protein S6 kinase alpha-5 (Homo sapiens) (UniProt O75582). The data set is described as follows: Inhibition of recombinant human MSK1 (2 to end residues) at 1 uM using GRPRTSSFAEGKK as substrate incubated for 40 mins in presence of [gamma-33P]-ATP by scintillation counting method relative to control.
Chain of Ribosomal protein S6 kinase alpha-5 (Homo sapiens) (O75582 whole entry, looked up): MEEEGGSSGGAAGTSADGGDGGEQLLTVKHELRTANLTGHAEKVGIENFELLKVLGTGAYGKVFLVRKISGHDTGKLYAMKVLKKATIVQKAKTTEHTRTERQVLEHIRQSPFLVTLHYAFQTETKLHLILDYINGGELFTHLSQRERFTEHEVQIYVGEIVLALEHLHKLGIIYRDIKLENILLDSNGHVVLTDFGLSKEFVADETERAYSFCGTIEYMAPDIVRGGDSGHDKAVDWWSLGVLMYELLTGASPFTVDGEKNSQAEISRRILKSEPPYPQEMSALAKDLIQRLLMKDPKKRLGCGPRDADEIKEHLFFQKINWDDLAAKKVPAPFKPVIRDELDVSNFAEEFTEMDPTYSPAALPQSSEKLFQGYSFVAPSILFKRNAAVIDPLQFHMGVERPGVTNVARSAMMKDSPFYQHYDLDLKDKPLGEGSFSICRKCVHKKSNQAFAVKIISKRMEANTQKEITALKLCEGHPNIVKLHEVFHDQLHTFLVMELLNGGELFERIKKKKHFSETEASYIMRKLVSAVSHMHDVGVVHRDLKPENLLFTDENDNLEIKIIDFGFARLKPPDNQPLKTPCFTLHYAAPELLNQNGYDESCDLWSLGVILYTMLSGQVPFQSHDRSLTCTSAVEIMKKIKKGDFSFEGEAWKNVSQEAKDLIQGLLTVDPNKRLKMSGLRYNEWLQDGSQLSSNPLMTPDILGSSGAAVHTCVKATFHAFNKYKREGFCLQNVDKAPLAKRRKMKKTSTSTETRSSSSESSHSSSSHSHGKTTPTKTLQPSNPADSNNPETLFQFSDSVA
For data set [10], the target named is NUAK family SNF1-like kinase 2 (Homo sapiens) (UniProt Q9H093). The data set is described as follows: Inhibition of recombinant human full length NUAK2 at 1 uM using KKKVSRSGLYRSPSMPENLNRPR as substrate incubated for 40 mins in presence of [gamma-33P]-ATP by scintillation counting method relative to control.
Data set [11] deals with Serine/threonine-protein kinase PAK 1 (Homo sapiens) (UniProt Q13153). The experiment in a line: Inhibition of recombinant human PAK1 (150 to end residues) at 1 uM using RRRLSFAEPG as substrate incubated for 40 mins in presence of [gamma-33P]-ATP by scintillation counting method relative to control.
For data set [12], the target named is Serine/threonine-protein kinase PAK 6 (Homo sapiens) (UniProt Q9NQU5). The experiment in a line: Inhibition of recombinant human PAK6 (382 to end residues) at 1 uM using RRRLSFAEPG as substrate incubated for 40 mins in presence of [gamma-33P]-ATP by scintillation counting method relative to control.
The target of data set [13] is Serine-protein kinase ATM (Homo sapiens) (UniProt Q13315). The data set is described as follows: Inhibition of recombinant human full length ATM at 1 uM using GST-cMyc-p53 as substrate incubated for 40 mins in presence of [gamma-33P]-ATP by scintillation counting method relative to control.
In data set [14] the target is RAC-alpha serine/threonine-protein kinase (Homo sapiens) (UniProt P31749). The data set is described as follows: Inhibition of recombinant human PKBalpha at 1 uM using as CKRREILSRRPSYRK substrate incubated for 60 mins in presence of [gamma-33P]-ATP by scintillation counting method relative to control.
For data set [15], the target named is Protein kinase C gamma type (Homo sapiens) (UniProt P05129). The experiment in a line: Inhibition of recombinant human full length PKCgamma at 1 uM using histone H1 as substrate incubated for 40 mins in presence of [gamma-33P]-ATP by scintillation counting method relative to control.
Data set [16] deals with TGF-beta receptor type-1 (Homo sapiens) (UniProt P36897). The data set is described as follows: Inhibition of recombinant human TGFBR1 (200 to end residues) at 1 uM using casein as substrate incubated for 40 mins in presence of [gamma-33P]-ATP by scintillation counting method relative to control.
For data set [17], the target named is Testis-specific serine/threonine-protein kinase 4 (Homo sapiens) (UniProt Q6SA08). The experiment in a line: Inhibition of recombinant human full length TSSK4 at 1 uM using KKLNRTLSFAEPG as substrate incubated for 40 mins in presence of [gamma-33P]-ATP by scintillation counting method relative to control. In outline:
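Single-point inhibition at 1 uM measured in a commercial kinase profiling panel (KinaseProfiler); each value is the mean of two independent experiments.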

The target of data set [18] is Serine/threonine-protein kinase ULK2 (Homo sapiens) (UniProt Q8IYT8). The data set is described as follows: Inhibition of recombinant human ULK2 (1 to 306 residues) at 1 uM using as casein substrate incubated for 40 mins in presence of [gamma-33P]-ATP by scintillation counting method relative to control. A digest of the protocol:
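Tested at a single 1 uM in an outsourced commercial kinase-profiling panel, read as percent inhibition. Each value is the mean of two independent experiments.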

Data set [19] has as its system PI3-kinase p110-alpha/p85-alpha (Homo sapiens), P27986+P42336 [E545K]. The experiment in a line: Inhibition of recombinant human full length PI3K p110alpha/p85alpha E545K mutant at 1 uM using phosphatidylinositol 4,5-bisphosphate as substrate incubated for 40 mins in presence of [gamma-33P]-ATP by scintillation counting method relative to control. In kind it is protein-complex assay.

Data set [20] relates to SiHa. The data set is described as follows: Antitumor activity against human SiHa cells xenografted in NOD/SCID BALB/c mouse assessed as tumor growth inhibition at 40 mg/kg, po administered for 21 days. In kind it is functional, organism-based. (In general: In xenograft studies the graft and the host belong to different species.)

Calls of active or inactive are those of the source. The calls are words filed in the database; no cut-off is given here.

Chain of Ephrin type-B receptor 2 (Homo sapiens) (P29323 whole entry, the tested form may be a part): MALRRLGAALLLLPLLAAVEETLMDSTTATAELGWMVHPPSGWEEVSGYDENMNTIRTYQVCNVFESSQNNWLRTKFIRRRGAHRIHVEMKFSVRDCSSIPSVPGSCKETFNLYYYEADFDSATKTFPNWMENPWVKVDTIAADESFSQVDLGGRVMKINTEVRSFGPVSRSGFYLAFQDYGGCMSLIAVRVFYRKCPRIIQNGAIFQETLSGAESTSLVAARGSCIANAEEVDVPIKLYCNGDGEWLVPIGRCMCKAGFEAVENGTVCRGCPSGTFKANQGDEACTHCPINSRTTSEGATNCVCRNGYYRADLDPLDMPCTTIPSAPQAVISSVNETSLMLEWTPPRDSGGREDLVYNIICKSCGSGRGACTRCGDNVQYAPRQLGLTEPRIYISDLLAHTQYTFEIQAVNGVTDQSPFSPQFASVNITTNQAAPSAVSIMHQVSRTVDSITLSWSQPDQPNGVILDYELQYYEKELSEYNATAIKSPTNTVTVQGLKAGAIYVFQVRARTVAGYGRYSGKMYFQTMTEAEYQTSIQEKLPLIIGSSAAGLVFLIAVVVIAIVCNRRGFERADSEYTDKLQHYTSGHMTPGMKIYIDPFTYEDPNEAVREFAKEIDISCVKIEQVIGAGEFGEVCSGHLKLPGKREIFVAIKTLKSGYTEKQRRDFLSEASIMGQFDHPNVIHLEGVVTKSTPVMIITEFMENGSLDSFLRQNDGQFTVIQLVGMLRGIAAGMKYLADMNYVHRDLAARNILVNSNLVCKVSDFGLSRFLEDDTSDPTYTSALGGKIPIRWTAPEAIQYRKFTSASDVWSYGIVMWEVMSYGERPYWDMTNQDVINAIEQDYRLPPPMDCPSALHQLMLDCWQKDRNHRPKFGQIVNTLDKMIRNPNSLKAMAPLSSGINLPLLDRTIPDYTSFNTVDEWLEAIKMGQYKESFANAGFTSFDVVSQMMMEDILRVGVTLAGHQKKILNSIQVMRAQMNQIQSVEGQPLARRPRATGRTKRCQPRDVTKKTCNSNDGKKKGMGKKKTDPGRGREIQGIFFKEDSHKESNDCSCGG
Chain of Serine/threonine-protein kinase ULK2 (Homo sapiens) (Q8IYT8 whole entry, the tested form may be a part): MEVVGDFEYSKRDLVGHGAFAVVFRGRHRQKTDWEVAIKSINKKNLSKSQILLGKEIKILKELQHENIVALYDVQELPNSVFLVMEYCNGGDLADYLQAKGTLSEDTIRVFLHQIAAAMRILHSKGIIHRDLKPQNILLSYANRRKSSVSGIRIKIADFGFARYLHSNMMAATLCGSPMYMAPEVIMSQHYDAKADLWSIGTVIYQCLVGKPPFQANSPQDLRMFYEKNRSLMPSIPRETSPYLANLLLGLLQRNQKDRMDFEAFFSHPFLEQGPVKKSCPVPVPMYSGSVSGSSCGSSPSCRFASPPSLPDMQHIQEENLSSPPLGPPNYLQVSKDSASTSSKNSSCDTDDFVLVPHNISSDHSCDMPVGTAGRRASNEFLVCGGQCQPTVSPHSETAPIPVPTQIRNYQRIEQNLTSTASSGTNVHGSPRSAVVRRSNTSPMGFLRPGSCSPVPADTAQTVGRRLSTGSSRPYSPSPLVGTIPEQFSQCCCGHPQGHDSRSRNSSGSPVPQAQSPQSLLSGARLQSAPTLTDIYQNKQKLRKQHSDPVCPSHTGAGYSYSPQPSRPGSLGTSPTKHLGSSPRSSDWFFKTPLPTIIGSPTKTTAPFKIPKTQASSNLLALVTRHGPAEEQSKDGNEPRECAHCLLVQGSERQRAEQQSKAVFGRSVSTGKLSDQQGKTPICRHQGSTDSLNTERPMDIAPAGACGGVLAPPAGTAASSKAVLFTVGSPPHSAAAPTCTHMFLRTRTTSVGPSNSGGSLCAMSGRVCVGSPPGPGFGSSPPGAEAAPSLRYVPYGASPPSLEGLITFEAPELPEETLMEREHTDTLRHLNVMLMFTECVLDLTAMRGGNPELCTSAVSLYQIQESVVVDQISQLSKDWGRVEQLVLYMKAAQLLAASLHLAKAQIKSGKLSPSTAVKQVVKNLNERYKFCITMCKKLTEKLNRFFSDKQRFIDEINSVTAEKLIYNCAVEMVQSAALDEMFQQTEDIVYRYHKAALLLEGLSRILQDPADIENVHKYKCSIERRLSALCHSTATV
Chain of Tyrosine-protein kinase HCK (Homo sapiens) (P08631 2-526 limits assumed): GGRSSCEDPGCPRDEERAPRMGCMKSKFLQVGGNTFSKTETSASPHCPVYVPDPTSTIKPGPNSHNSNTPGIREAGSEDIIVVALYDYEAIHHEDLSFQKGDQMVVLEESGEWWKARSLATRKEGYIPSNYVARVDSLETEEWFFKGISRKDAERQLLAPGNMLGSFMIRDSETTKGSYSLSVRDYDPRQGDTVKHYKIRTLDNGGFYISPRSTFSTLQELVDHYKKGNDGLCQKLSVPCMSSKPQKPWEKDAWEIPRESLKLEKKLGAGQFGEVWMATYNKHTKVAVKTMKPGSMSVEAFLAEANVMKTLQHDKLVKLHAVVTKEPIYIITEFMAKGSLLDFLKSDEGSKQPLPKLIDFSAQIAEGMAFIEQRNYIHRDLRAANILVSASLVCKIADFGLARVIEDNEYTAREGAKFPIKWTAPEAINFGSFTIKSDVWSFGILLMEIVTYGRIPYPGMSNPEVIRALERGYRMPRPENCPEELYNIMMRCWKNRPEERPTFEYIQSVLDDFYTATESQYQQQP
Chain of Testis-specific serine/threonine-protein kinase 4 (Homo sapiens) (Q6SA08 whole entry): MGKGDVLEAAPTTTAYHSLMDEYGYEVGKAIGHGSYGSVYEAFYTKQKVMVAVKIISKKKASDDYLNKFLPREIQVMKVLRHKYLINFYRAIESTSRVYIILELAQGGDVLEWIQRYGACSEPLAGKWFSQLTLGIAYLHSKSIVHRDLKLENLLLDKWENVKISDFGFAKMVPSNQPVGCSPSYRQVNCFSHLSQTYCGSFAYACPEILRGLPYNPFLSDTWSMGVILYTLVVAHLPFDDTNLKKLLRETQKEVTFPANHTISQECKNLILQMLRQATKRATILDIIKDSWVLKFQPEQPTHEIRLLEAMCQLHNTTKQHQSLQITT

As usually defined, the inhibition is the relative decrease from the control value, in per cent. Broadly, the AUC(0-t) is the area under the concentration-time curve up to a stated or last time point. A higher AUC(0-t) goes with high exposure. On to `Cc1ccc(NC(=O)C2(C(=O)Nc3ccc(Nc4ncc(F)c(-c5cc(F)c6nc(C)n(C(C)C)c6c5)n4)cc3)CC2)cc1`, for which the inhibition entry in the data set with SiHa [1] was “Active”. In addition, the Activity entry with SiHa [2] and with HeLa was “Dose-dependent effect” in each case. The AUC(0-t) in [3] is 6000 ng·h/mL. For the same compound, the inhibition amounted to 23% in data set [4]; 7% in data set [5]; 64% in data set [6]; 73% in [7]; 66% in data set [8]; 62% in data set [9]. The inhibition in data set [10] was 67%; in [11], 52%; in data set [12] it was 12%; in data set [13], 2%; in data set [14], 36%; in data set [15] it was 23%. Besides, the inhibition in [16] was 6%; in data set [17] it was 0%; in [18] it was 0%; in data set [19], 2%.
As to `COc1cc2nccc(Oc3ccc(NC(=O)C4(C(=O)Nc5ccc(F)cc5)CC4)cc3)c2cc1OC` [CABOZANTINIB], the TGI result in the data set with SiHa [20] was “Active”.

The values above are taken from ChEMBL document CHEMBL4406821, “Novel dual inhibitors targeting CDK4 and VEGFR2 synergistically suppressed cancer progression and angiogenesis” (Eur J Med Chem, 2019).
